Assay results pooled from the literature.
Compare with care: the assays were run in different laboratories.
F2 trypsin-like site: Prothrombin, trypsin-like site (F2, Bos taurus, UniProt P00735)
MTNR1A: Melatonin receptor type 1A (MTNR1A, Homo sapiens, UniProt P48039)
Tmem97: Sigma intracellular receptor 2 (Tmem97, Rattus norvegicus, UniProt Q5U3Y7)
CYP51: Sterol 14-alpha demethylase (CYP51, Trypanosoma cruzi, UniProt Q7Z1V1)
FLT3: Receptor-type tyrosine-protein kinase FLT3 (FLT3, Homo sapiens, UniProt P36888)

Structure (SMILES)	target	test	conditions	endpoint	result
CC(C)(C)[C@H](NC(=O)[C@H](CCONC(=N)N)NC(=O)Cc1ccc(CNC(=N)N)cc1)C(=O)N[C@@H](CCCCN)C(=O)NCc1ccc(C(=N)N)cc1	F2 trypsin-like site	enzyme activity, inhibitor	pH 8	Ki	61 µM
COc1cc2c(CCNC(C)=O)c[nH]c2cc1I	MTNR1A	β-arrestin recruitment, agonist		EC50	0.00525 µM
COc1ccc2ccn(CCCCN3CCc4cc(OC)c(OC)cc4C3)c2c1	Tmem97	ligand displacement, radioligand	cell membranes	Ki	0.00868 µM
CC(C)c1ccc(NC(=O)O[C@H](Cn2ccnc2)c2ccc(F)cc2)cc1	CYP51	binding		Kd	0.032 µM
Fc1ccc(CNc2cccc(-c3nnc[nH]3)c2)c(F)c1	MTNR1A	cAMP, agonist, luciferase		EC50	0.245 µM
Cc1cnc(-c2ccc(-c3ccc(NC(=O)Nc4c(F)cc(F)cc4F)cc3F)c3c2C(=O)NC3)[nH]1	Aurora kinase A (AURKA, Homo sapiens, UniProt O14965)	binding, competition with immobilised ligand		Kd	0.0029 µM
Fc1cccc(Nc2nccc(NC3CCCCC3)n2)c1	FLT3	enzyme activity, inhibitor		IC50	0.379 µM
COc1cc2c(CCNC(C)=O)c(I)[nH]c2cc1[N+](=O)[O-]	MTNR1A	GTPγS binding, agonist, radiometric	cell membranes	EC50	0.0209 µM
Clc1ccc(CNc2cccc(-c3nnc[nH]3)c2)cc1Cl	MTNR1A	cAMP, agonist, luciferase		EC50	0.229 µM
CCCN1CCN(c2ccc(-c3cncc(Cl)c3N3CCC4(CCNC4=O)CC3)cc2)CC1	Myotonin-protein kinase (DMPK, Homo sapiens, UniProt Q09013)	cell-free assay	lysate	Kd	18.4 µM
COc1cccc2c1CCN(C(=O)c1cc(=O)n(C)cc1Br)C2	MTNR1A	cAMP, agonist, luciferase		EC50	0.0963 µM
c1cncc(Nc2nccc(NC3CCCCC3)n2)c1	FLT3	enzyme activity, inhibitor		IC50	> 19 µM
O=C(Nc1ccc(Sc2ccc([N+](=O)[O-])cc2)cc1)O[C@H](Cn1ccnc1)c1ccc(Cl)cc1	CYP51	binding		Kd	0.162 µM
COc1ccc2c(c1)N(Cc1cccc3[nH]ccc13)CCO2	MTNR1A	cAMP, agonist, luciferase		EC50	0.0208 µM
Cc1cc2nc3c(=O)[nH]c(=O)nc-3n(C[C@H](O)[C@H](O)[C@H](O)COP(=O)(O)OP(=O)(O)OC[C@H]3O[C@@H](n4cnc5c(N)ncnc54)[C@H](O)[C@@H]3O)c2cc1C	BMP-2-inducible protein kinase (BMP2K, Homo sapiens, UniProt Q9NSY1)	binding	lysate	Kd	0.031 µM
Cc1ccc(C(=O)Nc2ccc(Oc3cc4cnn(C)c4cc3-c3cn[nH]c3)c(F)c2)c(=O)n1-c1ccc(F)cc1	Tyrosine-protein kinase receptor Tie-1 (TIE1, Homo sapiens, UniProt P35590)	binding, competition with immobilised ligand		Kd	0.0009 µM
COc1ccc(-c2nsc(NC(=O)[C@@H]3C[C@H]3C)c2C)cc1	Metabotropic glutamate receptor 1 (Grm1, Rattus norvegicus, UniProt P23385)	ligand displacement, radioligand		Ki	0.0006 µM
CC(C)(C)[C@H](NC(=O)[C@H](CCCNC(=N)N)NC(=O)Cc1ccc(CNC(=N)N)cc1)C(=O)N[C@@H](CCCNC(=N)N)C(=O)NCc1ccc(C(=N)N)cc1	F2 trypsin-like site	enzyme activity, inhibitor	pH 8	Ki	20 µM
O=C(NCCCn1ccnc1)O[C@@H](Cn1ccnc1)c1ccc(F)cc1	CYP51	binding		Kd	0.087 µM
CCC(=O)NC1Cc2ccccc2C(c2ccccc2)C1 (centres unmarked)	MTNR1A	cAMP, agonist, TR-FRET		EC50	0.282 µM
COC(=O)c1sc(N(C)Cc2ccc(OC)c(O)c2)nc1Cl	MTNR1A	cAMP, agonist, luciferase		EC50	0.0145 µM

Structure (SMILES)	target	test	conditions	endpoint	result
c1cncc(-c2cccc(Nc3nccc(NC4CCC4)n3)c2)c1	FLT3	enzyme activity, inhibitor		IC50	< 0.006 µM
CN(Cc1ccsc1)c1ccnc(Cl)c1	MTNR1A	cAMP, agonist, luciferase		EC50	2.66 µM
CC(C)Nc1ccnc(Nc2cccc(-c3cccnc3)c2)n1	FLT3	enzyme activity, inhibitor		IC50	< 0.006 µM
O=C(O)CNC(=O)C(=O)O	Glutamate dehydrogenase 1, mitochondrial (GLUD1, Bos taurus, UniProt P00366)	binding, NMR		Kd	10000 µM
CC(C)(C)[C@H](NC(=O)[C@H](CCONC(=N)N)NC(=O)Cc1ccc(CN)cc1)C(=O)N[C@@H](CCONC(=N)N)C(=O)NCc1ccc(C(=N)N)cc1	F2 trypsin-like site	enzyme activity, inhibitor	pH 8	Ki	25 µM
Cc1cc(Nc2cc3ncccc3c(N[C@@H]3C[C@H]4CC[C@@H](C3)N4CCC#N)n2)n[nH]1	Ephrin type-B receptor 6 (EPHB6, Homo sapiens, UniProt O15197)	binding, competition with immobilised ligand		Kd	2 µM
CC(C)Nc1ccnc(Nc2cccc(-c3ccccc3)c2)n1	FLT3	enzyme activity, inhibitor		IC50	11.6 µM
COc1ccc2ncn(CCNC(C)=O)c2c1	MTNR1A	GTPγS binding, agonist, radiometric	cell membranes	EC50	2.19 µM
CC(C)c1nc2cc(OCCCCN3CCN(c4cccc5c4OCCO5)CC3)ccc2s1	5-hydroxytryptamine receptor 2C (HTR2C, Homo sapiens, UniProt P28335)	cell-free assay, radioligand		Ki	0.092 µM
CC(C)Nc1ccnc(Nc2cccc(-c3ncco3)c2)n1	FLT3	enzyme activity, inhibitor		IC50	0.918 µM
COc1cccc2c1CCN(C(=O)c1cncn1C)C2	MTNR1A	cAMP, agonist, luciferase		EC50	0.0227 µM
COc1ccc2c(ccn2CCCCN2Cc3cc(OC)c(OC)cc3C2)c1	Tmem97	ligand displacement, radioligand	cell membranes	Ki	0.00891 µM
O=C(NCCc1cccc2ccccc12)C1CCC1	MTNR1A	β-arrestin recruitment, agonist		EC50	0.288 µM
CC(C)Nc1ccnc(Nc2cccc(-c3cnccn3)c2)n1	FLT3	enzyme activity, inhibitor		IC50	0.011 µM
CCCCN1CCN(C2CCCCC2)CC1	Tmem97	ligand displacement, radioligand	cell membranes	Ki	0.0652 µM
COc1ccc2[nH]cc(CCNC(C)=O)c2c1I	MTNR1A	GTPγS binding, agonist, radiometric	cell membranes	EC50	0.112 µM
O=C(NCCN1CCCCC1)c1cc(Br)ccc1O	Tmem97	ligand displacement, radioligand	cell membranes	Ki	> 10 µM
O=C(O[C@H](Cn1ccnc1)c1ccccc1)c1ccc(-c2ccccc2)cc1	CYP51	binding		Kd	0.046 µM
COC(=O)c1nccc(N(C)CC2CCCCC2O)n1 (centres unmarked)	MTNR1A	cAMP, agonist, luciferase		EC50	1.86 µM
CC(C)Nc1ccnc(Nc2cccc(-c3ccccn3)c2)n1	FLT3	enzyme activity, inhibitor		IC50	2.88 µM
